Results: ChEMBL document CHEMBL1126066, “Biological activities and quantitative structure-activity relationships of spiro[imidazolidine-4,4'(1'H)-quinazoline]-2,2',5(3'H)-triones as aldose reductase inhibitors” (J Med Chem, 1992)
Values joined by “and” are separate entries in the source; they are usually repeats but may differ in a detail not shown here. Equal values may be shown once.

Assays:
Rattus norvegicus [1] = experiment: Compound was evaluated in vivo for inhibition of polyol accumulation in rat at a dose of 15 mg/kg per day.
Rattus norvegicus [2] = experiment: Compound was evaluated in vivo for polyol content in lens of galactosemic rats at a dose of 3 mg/kg per day.
Rattus norvegicus [3] = experiment: Compound was evaluated in vivo for 50% inhibition of polyol accumulation in rat sciatic nerve at a dose of 3 mg/kg per day.
Rattus norvegicus [4] = experiment: In vivo inhibition of polyol accumulation in the sciatic nerve of galactosemic rats, activity is measured as polyol contents; type: functional, organism-based
In short: (§1)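 Male Wistar rats (SIC, 4 weeks old), three per group, had free access to water and a 20% galactose diet containing the compound for 6 days. Galactose-only and standard-diet groups served as controls. Rats were bled under ether anesthesia on day 7. Sciatic nerve polyol was measured by a modified Dvornik assay. % inhibition = (galactose control − treated)/(galactose control − normal) × 100. Student's t-test was used.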

Rattus norvegicus [5] = experiment: Compound was evaluated in vivo for […] at a dose of 90 mg/kg per day.; type: functional, organism-based
Rattus norvegicus [6] = experiment: Compound was evaluated in vivo for […] at a dose of 15 mg/kg per day.; type: functional, organism-based; settings: Sciatic nerve
In short: as §1

Rattus norvegicus [7] = experiment: In vivo inhibition of polyol accumulation in the sciatic nerve of galactosemic rats, activity is expressed as percent inhibition of poloyl accumulation.; type: functional; set-up: concentration or dose not given beside the values
In short: as §1

Rattus norvegicus [8] = experiment: Compound was evaluated in vivo for percent inhibition of polyol accumulation at a dose of 3 mg/kg per day.; type: functional
In short: (§2)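 Galactosemic male Wistar rats (4 weeks old, n = 3) received the compound in a 20% galactose diet for 6 days and were killed on day 7. Sciatic nerve or lens polyol was measured by a modified Dvornik assay. Mean % inhibition = (galactose control − treated)/(galactose control − normal control) × 100.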

Rattus norvegicus [9] = experiment: Compound was evaluated in vivo for 50% inhibition of enzymatic activity of partially purified AR from male rabbit sciatic nerve at a dose of 90 mg/kg per day.; type: functional, organism-based
In short: as §1

Rattus norvegicus [10] = experiment: Compound was evaluated in vivo for percent inhibition of polyol accumulation at a dose of 15 mg/kg per day; type: functional
In short: as §2

SMILES | polyol content (Rattus norvegicus [4]) [µmol/g] | Inhibition (Rattus norvegicus [7]) [%] | also measured
CN1C(=O)Nc2ccc(Cl)cc2[C@@]12NC(=O)NC2=O | 3.4 | 100 | polyol content (Rattus norvegicus [1]): 59.2 µmol/g; polyol content (Rattus norvegicus [2]): 58.9 µmol/g; polyol content (Rattus norvegicus [3]): 7.5 µmol/g; polyol content (Rattus norvegicus [5]): 42.4 µmol/g; polyol content (Rattus norvegicus [6]): 4.8 µmol/g; Inhibition (Rattus norvegicus [8]): 23.4% and 0%; polyol content (Rattus norvegicus [9]): 2.8 µmol/g
CN1C(=O)Nc2ccc(Cl)cc2C12NC(=O)NC2=O (stereo not drawn) | 6.7 | 68 | –
CN1C(=O)Nc2cc([N+](=O)[O-])ccc2C12NC(=O)NC2=O (stereo not drawn) | 10.3 | 11.5 | –
O=C1NC(=O)[C@@]2(CCOc3ccc(F)cc32)N1 [SORBINIL] | – | – | inhibition in vivo at 15 mg/kg/day (Rattus norvegicus [10]): 90.2%
CN1C(=O)Nc2ccc(F)cc2[C@@]12NC(=O)NC2=O | 6.6 | 61 | –
CN1C(=O)Nc2ccc(Br)cc2C12NC(=O)NC2=O (stereo not drawn) | 5.6 | 74.7 | –
CN1C(=O)N(C)C2(NC(=O)NC2=O)c2ccccc21 (stereo not drawn) | 9.2 | 28.4 | –
CN1C(=O)Nc2c([N+](=O)[O-])cc([N+](=O)[O-])cc2C12NC(=O)NC2=O (stereo not drawn) | 10.1 | 14.1 | –
CN1C(=O)Nc2ccc(F)cc2[C@]12NC(=O)NC2=O | 12.1 | 15.5 | –
CN1C(=O)Nc2ccc(OC(=O)/C=C/c3ccccc3)cc2C12NC(=O)NC2=O (stereo not drawn) | 10.4 | 29.3 | –
Cc1ccc2c(c1)NC(=O)N(C)C21NC(=O)NC1=O (stereo not drawn) | 8.4 | 37.5 | –
CC(C)CN1C(=O)N(C)C2(NC(=O)NC2=O)c2ccccc21 (stereo not drawn) | 8.1 | 27.7 | –
Cc1cccc2c1C1(NC(=O)NC1=O)N(C)C(=O)N2 (stereo not drawn) | 9.2 | 27.5 | –
CN1C(=O)Nc2ccc([N+](=O)[O-])c(Cl)c2C12NC(=O)NC2=O (stereo not drawn) | 11.5 | 0 | –
CN1C(=O)Nc2c(Cl)cc(Cl)cc2C12NC(=O)NC2=O (stereo not drawn) | 5.8 | 63.1 | –
CN1C(=O)Nc2cccc(Cl)c2C12NC(=O)NC2=O (stereo not drawn) | 11.9 | 17.5 | –
COc1cc2c(cc1Cl)C1(NC(=O)NC1=O)N(C)C(=O)N2 (stereo not drawn) | 8.3 | 24.6 | –
CN1C(=O)Nc2c(F)cccc2C12NC(=O)NC2=O (stereo not drawn) | 9.5 | 29.9 | –
CCN1C(=O)Nc2ccccc2C12NC(=O)NC2=O (stereo not drawn) | 9.6 | 19.5 | –
COc1c(Cl)cc2c(c1Cl)NC(=O)N(C)C21NC(=O)NC1=O (stereo not drawn) | 8.4 | 37.5 | –
CN1C(=O)Nc2ccc(F)cc2C12NC(=O)NC2=O (stereo not drawn) | 6.7 | 58.7 | –

SMILES | polyol content (Rattus norvegicus [4]) [µmol/g] | Inhibition (Rattus norvegicus [7]) [%] | also measured
Cc1cc2c(cc1Cl)C1(NC(=O)NC1=O)N(C)C(=O)N2 (stereo not drawn) | 6.8 | 58 | –
CN1C(=O)Nc2cc(Cl)c([N+](=O)[O-])cc2C12NC(=O)NC2=O (stereo not drawn) | 10.6 | 7.7 | –
CN1C(=O)Nc2ccc([N+](=O)[O-])cc2C12NC(=O)NC2=O (stereo not drawn) | 12.1 | 15.5 | –
O=C1NC(=O)C2(N1)NC(=O)Nc1ccccc12 (stereo not drawn) | 10.7 | 15.1 | –
CN1C(=O)Nc2cc(Cl)c(Cl)cc2C12NC(=O)NC2=O (stereo not drawn) | 7.5 | 52.9 | –
CN1C(=O)Nc2c(cc(F)c(F)c2F)C12NC(=O)NC2=O (stereo not drawn) | 9.5 | 29.9 | –
NN1C(=O)Nc2ccccc2C12NC(=O)NC2=O (stereo not drawn) | 11.3 | 12.2 | –
CN1C(=O)Nc2ccc(Cl)cc2[C@]12NC(=O)NC2=O | 10.7 | 26.3 | –
CN1C(=O)Nc2cc(Cl)ccc2C12NC(=O)NC2=O (stereo not drawn) | 11.4 | 22.3 | –
COc1ccc2c(c1)C1(NC(=O)NC1=O)N(C)C(=O)N2 (stereo not drawn) | 10.4 | 13.6 | –
Cc1ccc2c(c1)C1(NC(=O)NC1=O)N(C)C(=O)N2 (stereo not drawn) | 9 | 30.9 | –
CN1C(=O)Nc2c([N+](=O)[O-])cc(Cl)cc2C12NC(=O)NC2=O (stereo not drawn) | 8 | 29.2 | –
CCOC(=O)c1ccc2c(c1)C1(NC(=O)NC1=O)N(C)C(=O)N2 (stereo not drawn) | 11.1 | 22.2 | –
CN1C(=O)Nc2ccccc2[C@@]12NC(=O)NC2=O | 8.4 | 39 | –
CN1C(=O)Nc2ccc(OC(=O)c3ccccc3)cc2C12NC(=O)NC2=O (stereo not drawn) | 10.5 | 12.3 | –
CN1C(=O)Nc2ccccc2C12NC(=O)NC2=O (stereo not drawn) | 8.8 | 32.5 | –
COc1ccc2c(c1)NC(=O)N(C)C21NC(=O)NC1=O (stereo not drawn) | 9.8 | 21 | –
CN1C(=O)Nc2cc3c(cc2C12NC(=O)NC2=O)OCO3 (stereo not drawn) | 9.2 | 28.4 | –
CN1C(=O)Nc2cc(N3CCOCC3)c([N+](=O)[O-])cc2C12NC(=O)NC2=O (stereo not drawn) | 10.4 | 10.3 | –
CN1C(=O)Nc2c(N)cc(Cl)cc2C12NC(=O)NC2=O (stereo not drawn) | 7 | 44.6 | –
